Screens deposited in PubChem by The Scripps Research Institute Molecular Screening Center.
Only some compounds are listed: those with a hit (about 1.7% of all), similar ones and a draw of the others.
core dimer inh – inhibitors of HCV core protein dimerization, primary screen, biochemical, TR-FRET, high-throughput; TR-FRET GST/Flag-core106 dimerization, 1536-well; inhibition, % at 5 µM; 300,000 compounds, 0.33% hits;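 active means inhibition above the mean of all tested compounds plus 3 SD, set per screening campaign, cut at about 45% in these data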
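System – GST-tagged and Flag-tagged HCV core protein residues 1-106 · Repeats – one well for each compound · Technique – TR-FRET 671 and 617 nm emission · Doses – one concentration, 5 µM, in 0.5% DMSO · Times – 4 h, 22.5 °C incubation · Also added – Eu donor and XL665 acceptor anti-tag antibodies · Measure – percent inhibition of core106 dimerization signal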
PP1 inh – PP1-alpha phosphatase inhibitors, primary screen, counter-screen for PP5 inhibitor project, biochemical, fluorescence, OMFP substrate, single point. 320,000 compounds, 0.9% hits. AID 2235, 2010. purified PP1alpha. Serine/threonine-protein phosphatase PP1-alpha catalytic subunit (Homo sapiens), P62136. inhibition, % at 6.7 µM;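 active means inhibition above the mean inhibition of all tested compounds plus 3 SD, computed separately for each screening campaign, cut at about 15% in these data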
EBNA-1 inhibitor – EBNA-1 DNA-binding inhibitors, primary screen, biochemical, fluorescence polarization | inhibition, % at 14.8 µM | AID 1950, 2009 | 300,000 compounds, 0.34% hits; in the data active means inhibition above about 28%
PP5 inh – PP5 phosphatase inhibitors, primary screen, biochemical, fluorescence; Serine/threonine-protein phosphatase 5 (Homo sapiens), P53041; purified PP5c, OMFP substrate fluorescence; inhibition, % at 6.7 µM; 320,000 compounds, 0.18% hits; AID 1987, 2009;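 active means inhibition above the campaign's mean inhibition across all tested compounds plus 3 SD, cut at about 9.5% in these data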;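 further: 0% = DMSO only and 100% = 100 µM cantharidin control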
Target sequence (P53041 whole entry, looked up): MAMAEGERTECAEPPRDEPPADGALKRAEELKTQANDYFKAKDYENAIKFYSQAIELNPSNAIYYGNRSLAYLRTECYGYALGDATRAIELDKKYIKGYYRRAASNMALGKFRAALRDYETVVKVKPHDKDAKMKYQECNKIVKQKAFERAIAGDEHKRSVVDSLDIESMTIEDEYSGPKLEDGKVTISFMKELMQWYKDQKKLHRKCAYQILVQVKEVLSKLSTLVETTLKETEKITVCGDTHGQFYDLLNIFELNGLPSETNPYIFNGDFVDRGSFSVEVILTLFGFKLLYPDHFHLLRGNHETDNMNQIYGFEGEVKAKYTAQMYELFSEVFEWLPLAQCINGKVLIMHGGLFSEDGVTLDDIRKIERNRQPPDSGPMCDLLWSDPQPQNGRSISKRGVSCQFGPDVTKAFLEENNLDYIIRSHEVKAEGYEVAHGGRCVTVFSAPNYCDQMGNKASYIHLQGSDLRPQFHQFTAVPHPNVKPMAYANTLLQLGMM
ZTA counter – ZTA (EBV) inhibition in EBNA-1 counter-screen; ZTA-DNA binding, fluorescence polarization; inhibition, % at 11 µM; 320,000 compounds, 0.15% hits; AID 2234; in the data active means inhibition above about 33%
PP1 inh confirm – PP1 phosphatase inhibitors, confirmation, biochemical, fluorescence, OMFP substrate, triplicate | purified PP1alpha | inhibition, % at 6.7 µM | 1,900 compounds, 52% hits | shares compounds with PP1 inh | AID 2358, 2010;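 active means mean PP1 inhibition above a set limit taken from the earlier primary screen, cut at about 15% in these data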
PP5 inh counter – PP5 phosphatase inhibition by PP1 hits, confirmation, counter-screen for PP1 inhibitor project, biochemical, fluorescence, triplicate | 1,900 compounds, 4% hits | inhibition, % at 6.7 µM | purified PP5c, OMFP fluorescence | shares compounds with PP1 inh;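 active means mean PP5 inhibition over triplicate wells above about 9.5% taken from the earlier PP1 screen, limit read from the data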
* hit, by the source's call.

Screening COc1cc(OC)cc(C(=O)Nc2ccccc2C(=O)NC2CC2)c1 returned PP1 inh -5.8, PP5 inh -0.4 and ZTA counter 3.5.
For COc1ccc(-c2nnc(SCC(=O)Nc3sc4c(c3C#N)CCCC4)n2-c2ccccc2)cc1 the results were core dimer inh 2.0, PP1 inh -2.3, EBNA-1 inhibitor 2.2, PP5 inh 1.9 and ZTA counter -6.4.
COCCn1c(SCC(=O)Nc2cc(C)nn2-c2ccccc2)nnc1-c1ccncc1 was read as core dimer inh -1.7, PP1 inh 2.2, EBNA-1 inhibitor -9.5, PP5 inh -1.1 and ZTA counter -5.6.
CCC(=O)N1CCc2cc(S(=O)(=O)NCCC(=O)N3CCN(c4cccc(C)c4)C(C)C3)ccc21 (stereo not given) was read as core dimer inh 0.6, PP1 inh 1.7, EBNA-1 inhibitor -7.6, PP5 inh -2.6 and ZTA counter 0.3.
O=C(Nc1ccc(N2CCOCC2)cc1)c1ccc(Cl)c(S(=O)(=O)N2CCCCC2)c1 was read as PP1 inh -2.1, PP5 inh -0.2 and ZTA counter 7.2.
O=C(CSc1nc(=O)n2ccccc2n1)N1N=C(c2cccs2)CC1c1ccc(F)cc1 (stereo not given) was read as core dimer inh 9.3, PP1 inh 10.2, EBNA-1 inhibitor -9.7, PP5 inh 1.9 and ZTA counter -14.2.
Screening O=C(CSC(=S)N1CCOCC1)Nc1nc(-c2ccccc2)c(-c2ccccc2)o1 returned core dimer inh 15.6, PP1 inh 18.4*, EBNA-1 inhibitor 4.9, PP5 inh 0.9, ZTA counter 8.5, PP1 inh confirm 10.6 and PP5 inh counter -3.0.
CC(C)OC(=O)CC(=O)c1sc2nc3c(cc2c1N)CN(C)CC3 was read as core dimer inh 16.2, PP1 inh 23.3*, EBNA-1 inhibitor 1.4, PP5 inh 4.7, ZTA counter 15.0, PP1 inh confirm 7.5 and PP5 inh counter 20.0*.
Screening O=C(NC(=S)Nn1cnc2c(cnn2-c2ccccc2)c1=O)c1ccc(Cl)cc1 returned core dimer inh -0.3, PP1 inh 5.6, EBNA-1 inhibitor 8.9, PP5 inh -0.1 and ZTA counter -3.0.
Screening CCCCCOc1ccc(C2C(C(=O)c3ccc(C)o3)=C(O)C(=O)N2c2cc(C)on2)cc1 (stereo not given) returned core dimer inh 13.6, PP1 inh 24.3*, EBNA-1 inhibitor 12.4, PP5 inh 0.9, ZTA counter 22.6, PP1 inh confirm 31.9* and PP5 inh counter -0.2.
For COc1ccc2nc3cc(Cl)ccc3c(Nc3cc(C(C)C)c(O)cc3C)c2c1 the results were core dimer inh -7.4, PP1 inh 28.6*, EBNA-1 inhibitor -10.9, PP5 inh 3.9, ZTA counter -15.7, PP1 inh confirm 7.6 and PP5 inh counter -1.4.
For Cc1cc(N2C(=O)C(O)=C(C(=O)c3cccs3)C2c2ccccc2)no1 (stereo not given) the results were core dimer inh -1.6, PP1 inh -1.3, EBNA-1 inhibitor 13.4, PP5 inh 0.3 and ZTA counter 5.8.
Cc1ccc(C(=O)N/C(=C/c2ccc(-c3cc(C(F)(F)F)ccc3Cl)o2)C(=O)NCc2cccnc2)cc1 was read as core dimer inh 12.8, PP1 inh 21.7*, EBNA-1 inhibitor -6.3, PP5 inh 2.7, ZTA counter 17.6, PP1 inh confirm 12.6 and PP5 inh counter 3.4.
Screening N#CCSc1nc2ccc(N3CCCCC3)cc2c(=O)n1Cc1ccccc1 returned core dimer inh 26.7, PP1 inh 23.1*, EBNA-1 inhibitor -4.5, PP5 inh 3.7, ZTA counter -3.1, PP1 inh confirm 20.9* and PP5 inh counter -0.7.
For COc1ccc(C2/C(=C(\O)c3ccc4c(c3)OCCO4)C(=O)C(=O)N2c2nc(C)c(C(C)=O)s2)cc1 (stereo not given) the results were core dimer inh 0.1, PP1 inh 18.8*, EBNA-1 inhibitor -8.2, PP5 inh 1.9, ZTA counter -6.8, PP1 inh confirm 11.0 and PP5 inh counter -5.7.
Screening CCn1cc(C(=O)O)c(=O)c2cc(F)c(N3CCN(C(=S)Nc4ccccc4OC)CC3)cc21 returned core dimer inh -1.9, PP1 inh 24.6*, EBNA-1 inhibitor -0.8, PP5 inh 2.0, ZTA counter -13.1, PP1 inh confirm 14.8 and PP5 inh counter -4.0.
Cc1nn(-c2ccc(Cl)cc2)c(Cl)c1/C=N/NC(=O)c1ccc(NS(=O)(=O)c2cccs2)cc1 was read as core dimer inh 54.2*, PP1 inh 18.7*, EBNA-1 inhibitor -3.9, PP5 inh 2.1, ZTA counter -2.0, PP1 inh confirm 14.6 and PP5 inh counter 0.9.
`COc1cccc(CC(=O)n2nc(N)c3cc4ccc(OC)cc4nc32)c1` gave core dimer inh -7.2, PP1 inh 1.0, EBNA-1 inhibitor -6.6, PP5 inh 1.7 and ZTA counter -4.9.
Cc1cccc(N2C(=O)C(O)=C(C(=O)c3cccs3)C2c2cccc(Oc3ccccc3)c2)n1 (stereo not given) was read as core dimer inh 31.8, PP1 inh 25.3*, EBNA-1 inhibitor 13.7, PP5 inh -0.1, ZTA counter 3.2, PP1 inh confirm 25.4* and PP5 inh counter -2.1.
For CCN1CCN(C(=O)C2CCC(=O)N(Cc3cccc(C(F)(F)F)c3)C2)CC1 (stereo not given) the results were core dimer inh 1.9, PP1 inh -2.2, EBNA-1 inhibitor 2.6, PP5 inh 1.0 and ZTA counter -7.5.
CN(C)C1(CNC(=O)C2CCN(S(=O)(=O)c3c(Cl)cccc3Cl)CC2)CCCCC1 was read as core dimer inh 1.3, PP1 inh -10.9, EBNA-1 inhibitor 4.7, PP5 inh -5.0 and ZTA counter -3.3.
Screening CCOc1ccc(C(=O)CC(NCc2cccs2)C(=O)O)cc1 (stereo not given) returned core dimer inh 0.9, PP1 inh 0.3, EBNA-1 inhibitor -3.1, PP5 inh -0.6 and ZTA counter -6.1.
`O=C(NCc1ccccc1Cl)C(=O)NCC1OCCCN1S(=O)(=O)c1cccs1` (stereo not given) gave core dimer inh 17.6, PP1 inh -1.8, EBNA-1 inhibitor 1.1, PP5 inh 3.6 and ZTA counter 9.6.
`CCOC(=O)c1c(CSC(=N)N)n(C)c2cc(Br)c(OC(C)=O)cc12` gave core dimer inh 0.6, PP1 inh 1.7, EBNA-1 inhibitor 2.6, PP5 inh -0.6 and ZTA counter 3.1.
